Results reported in PMC5696082 (Analytical biochemistry, 2017).

How the values were obtained:
[1] = target: T1, FAAH (Homo sapiens, UniProt O00519); experiment: Potency of esterase inhibitors, FAAH; type: biochemical
T1 sequence (O00519 1-579): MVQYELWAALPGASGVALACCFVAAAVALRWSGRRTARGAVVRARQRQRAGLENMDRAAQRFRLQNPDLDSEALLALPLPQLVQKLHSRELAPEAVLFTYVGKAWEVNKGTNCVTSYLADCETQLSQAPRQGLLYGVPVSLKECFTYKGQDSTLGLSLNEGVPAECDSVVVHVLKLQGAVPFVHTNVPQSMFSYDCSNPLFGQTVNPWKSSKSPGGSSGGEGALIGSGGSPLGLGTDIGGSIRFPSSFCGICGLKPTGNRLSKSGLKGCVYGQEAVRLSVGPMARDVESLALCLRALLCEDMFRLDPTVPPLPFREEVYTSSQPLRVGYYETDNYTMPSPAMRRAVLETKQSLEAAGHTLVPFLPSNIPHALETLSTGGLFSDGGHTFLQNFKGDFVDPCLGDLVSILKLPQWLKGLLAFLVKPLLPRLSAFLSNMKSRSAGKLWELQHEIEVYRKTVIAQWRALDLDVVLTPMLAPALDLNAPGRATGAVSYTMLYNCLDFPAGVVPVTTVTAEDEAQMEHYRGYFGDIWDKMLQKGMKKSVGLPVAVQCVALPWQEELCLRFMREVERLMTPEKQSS

[2] = target: PON1 (Homo sapiens, UniProt P27169); experiment: Potency of esterase inhibitors, PON1; type: biochemical
How it was run: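 PON1 used as crude lysate of baculovirus-infected insect cells in PBS. Added to 2-fold serial inhibitor dilutions (top concentration at most 100 µM) and preincubated 5 min. Cyanohydrin ester substrate then added to 50 µM final, DMSO ≤2%, in 100 mM phosphate pH 8, 0.1 mg/mL BSA, 37°C. Fluorescence (ex 330/em 465 nm) read kinetically for 10 min. IC50 from linear regression of log[inhibitor] against % remaining activity; triplicates, single experiment.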

[3] = target: T2, hCE3 (Homo sapiens, UniProt Q6UWW8); experiment: Potency of esterase inhibitors, hCE3; type: biochemical
T2 sequence (Q6UWW8 27-571): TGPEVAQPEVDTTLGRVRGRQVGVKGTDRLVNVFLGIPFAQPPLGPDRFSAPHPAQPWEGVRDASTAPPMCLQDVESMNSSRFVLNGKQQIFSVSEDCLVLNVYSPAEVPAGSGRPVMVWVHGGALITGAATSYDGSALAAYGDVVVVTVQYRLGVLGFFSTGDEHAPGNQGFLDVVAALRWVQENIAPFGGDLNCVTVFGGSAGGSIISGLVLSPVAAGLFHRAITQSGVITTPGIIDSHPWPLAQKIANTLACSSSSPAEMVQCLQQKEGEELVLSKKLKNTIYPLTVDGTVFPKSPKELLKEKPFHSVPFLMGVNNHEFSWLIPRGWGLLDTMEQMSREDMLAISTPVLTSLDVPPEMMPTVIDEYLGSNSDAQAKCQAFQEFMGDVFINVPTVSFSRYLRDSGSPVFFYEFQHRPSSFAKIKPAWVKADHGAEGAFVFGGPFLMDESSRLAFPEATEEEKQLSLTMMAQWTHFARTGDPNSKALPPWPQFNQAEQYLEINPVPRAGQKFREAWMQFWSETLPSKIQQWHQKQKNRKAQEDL

[4] = target: T3, hCE1 (Homo sapiens, UniProt P23141); experiment: Potency of esterase inhibitors, hCE1; type: biochemical
T3 sequence (P23141 18-567): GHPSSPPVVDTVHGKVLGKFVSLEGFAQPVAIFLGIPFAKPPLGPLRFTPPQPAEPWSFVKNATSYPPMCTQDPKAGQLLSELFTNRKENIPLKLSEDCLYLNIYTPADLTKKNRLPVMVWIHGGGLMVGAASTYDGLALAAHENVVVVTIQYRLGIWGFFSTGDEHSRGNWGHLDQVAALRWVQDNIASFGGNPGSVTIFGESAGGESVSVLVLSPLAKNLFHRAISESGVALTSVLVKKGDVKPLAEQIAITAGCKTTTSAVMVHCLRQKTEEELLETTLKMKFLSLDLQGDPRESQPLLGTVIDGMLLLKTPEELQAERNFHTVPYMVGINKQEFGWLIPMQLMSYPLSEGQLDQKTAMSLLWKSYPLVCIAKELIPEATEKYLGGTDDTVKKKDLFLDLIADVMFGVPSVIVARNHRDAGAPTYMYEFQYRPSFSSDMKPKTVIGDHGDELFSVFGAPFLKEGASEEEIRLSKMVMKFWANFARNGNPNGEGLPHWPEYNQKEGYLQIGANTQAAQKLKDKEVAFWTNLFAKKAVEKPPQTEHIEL

[5] = target: T4, AADAC (Homo sapiens, UniProt P22760); experiment: Potency of esterase inhibitors, AADAC; type: biochemical
T4 sequence (P22760 1-399): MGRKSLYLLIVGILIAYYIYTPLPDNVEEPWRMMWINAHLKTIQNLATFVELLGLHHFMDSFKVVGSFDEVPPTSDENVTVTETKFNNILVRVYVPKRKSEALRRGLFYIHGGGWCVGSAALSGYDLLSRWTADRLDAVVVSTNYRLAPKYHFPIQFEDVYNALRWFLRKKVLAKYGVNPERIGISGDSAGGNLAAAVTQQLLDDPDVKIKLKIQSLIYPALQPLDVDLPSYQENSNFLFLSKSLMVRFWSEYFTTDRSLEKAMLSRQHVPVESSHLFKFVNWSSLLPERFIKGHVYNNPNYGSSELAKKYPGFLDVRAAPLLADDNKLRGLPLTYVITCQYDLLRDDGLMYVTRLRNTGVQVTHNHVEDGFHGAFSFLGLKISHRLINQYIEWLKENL

[6] = system: Kidney S9; experiment: Substrate hydrolysis by pooled tissue S9, kidney; type: biochemical, human
How it was run: (§1)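 Commercial pooled human tissue S9 fraction added to substrate at 50 µM final in 100 mM sodium phosphate, pH 8.0, 0.1 mg/mL BSA. Fluorescence monitored every 30 s for at least 10 min at 37°C. Specific activity given as the mean of triplicates in one experiment, or mean ± standard deviation of 3 independent experiments run in triplicate.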

[7] = target: T3, hCE1; experiment: Limit of detection and quantification for hCE1 using partially purified enzyme; type: biochemical; conditions: [S] = 50 µM; for LOD for hCE1: S/N > 3; for LOQ for hCE1: S/N > 9
How it was run: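 Partially purified recombinant hCE1, without any matrix, diluted into wells with substrate at 50 µM. Assay run in 100 mM sodium phosphate, pH 8, 0.1 mg/mL BSA, 1% DMSO, at 37°C. S/N taken as mean signal of enzyme wells over the SD of […], quadruplicates in one experiment. LOD set as the lowest level with S/N > 3; LOQ as S/N > 9.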

[8] = target: T1, FAAH; experiment: Specific activity of FAAH towards substrates; type: biochemical; conditions: Table 2; [S] = 50 µM, 37°C, pH 8; estimated 6.9% purity
How it was run: (§2)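 Enzymes expressed in baculovirus-infected High Five cells: hCE1 CHAPS-solubilised from the 100,000 g pellet, then DEAE-purified; hCE2/hCE3 crude soluble fraction; FAAH crude insoluble fraction. Substrate added to 50 µM final in 100 mM sodium phosphate pH 8.0, 0.1 mg/mL BSA, 1% DMSO. Fluorescence read every 30 s for ≥10 min at 37°C. Rates corrected for estimated purity: hCE1 25%, hCE2 4%, hCE3 3.5% (3% in footnotes), FAAH 6.9%. Triplicates.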

[9] = Background hydrolysis of substrates in phosphate buffer; type: physicochemical; conditions: phosphate buffer 100 mM, pH 8, 0.1 mg/mL BSA
[10] = system: Liver S9; experiment: Substrate hydrolysis by pooled tissue S9, liver; type: biochemical, human
How it was run: as §1

[11] = target: T2, hCE3; experiment: Specific activity of hCE3 towards substrates; type: biochemical
How it was run: as §2

[12] = system: Lung S9; experiment: Substrate hydrolysis by pooled tissue S9, lung; type: biochemical, human
How it was run: as §1

[13] = system: Intestine S9; experiment: Substrate hydrolysis by pooled tissue S9, intestine; type: biochemical, human
How it was run: as §1

[14] = target: T5, hCE2 (Homo sapiens, UniProt O00748); experiment: Specific activity of hCE2 towards substrates; type: biochemical
T5 sequence (O00748 27-559): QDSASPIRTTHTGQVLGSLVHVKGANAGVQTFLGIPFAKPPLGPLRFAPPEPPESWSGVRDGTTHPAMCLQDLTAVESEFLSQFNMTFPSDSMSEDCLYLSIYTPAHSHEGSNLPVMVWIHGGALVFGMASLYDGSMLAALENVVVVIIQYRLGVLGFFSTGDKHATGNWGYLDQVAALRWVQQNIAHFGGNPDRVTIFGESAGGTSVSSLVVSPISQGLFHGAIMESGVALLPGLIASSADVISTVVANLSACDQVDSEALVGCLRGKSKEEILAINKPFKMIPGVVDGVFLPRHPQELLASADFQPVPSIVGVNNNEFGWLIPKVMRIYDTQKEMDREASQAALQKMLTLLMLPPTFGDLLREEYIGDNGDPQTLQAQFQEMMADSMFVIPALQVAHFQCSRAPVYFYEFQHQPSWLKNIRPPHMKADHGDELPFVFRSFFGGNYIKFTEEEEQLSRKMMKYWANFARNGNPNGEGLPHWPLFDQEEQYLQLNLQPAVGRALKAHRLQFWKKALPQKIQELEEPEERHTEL
How it was run: as §2

[15] = target: T3, hCE1; experiment: Specific activity of hCE1 towards substrates; type: biochemical
How it was run: as §2

[16] = target: T5, hCE2; experiment: Potency of esterase inhibitors, hCE2; type: biochemical
[17] = Kinetic mode (30 s intervals for 30 minutes)

Sequence of PON1 (P27169 whole entry, species assumed): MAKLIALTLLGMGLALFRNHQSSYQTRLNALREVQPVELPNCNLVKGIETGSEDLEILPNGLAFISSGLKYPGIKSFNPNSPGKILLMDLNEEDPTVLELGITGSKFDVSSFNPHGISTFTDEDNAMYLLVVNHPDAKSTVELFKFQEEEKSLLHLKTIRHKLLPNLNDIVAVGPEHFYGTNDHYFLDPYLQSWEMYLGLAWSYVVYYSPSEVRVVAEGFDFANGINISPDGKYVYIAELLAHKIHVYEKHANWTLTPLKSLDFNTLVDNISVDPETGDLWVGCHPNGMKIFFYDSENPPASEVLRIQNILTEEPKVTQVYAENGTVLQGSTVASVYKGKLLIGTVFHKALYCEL

Compound `COc1ccc(C(=O)C(=O)c2ccccc2Cl)cc1OC` [2-chloro-3’,4’- dimethoxybenzil, 2-chloro-3’,4’-dimethoxybenzil] has an IC50 [1] of 7.6 µM, an IC50 [2] of 25 µM and an IC50 [3] greater than 100 µM. For the same compound, the IC50 [4] was 2.5 µM and the IC50 [5] was greater than 100 µM.

With `COc1ccc2cc(C(C#N)OC(C)=O)ccc2c1` (stereo not shown) [CMNA, cyano(6-methoxynaphthalen-2-yl)methyl acetate] the “Hydrolysis Specific Activity” value [6] was 15 ± 5 pmol/min/µg, the “LOD for hCE1” value ([7]; Endpoint mode 1 hour) was 0.98 ng and the “LOQ for hCE1” value ([7]; Endpoint mode 1 hour) was 7.8 ng. The “LOD for hCE1” value ([7]; Endpoint mode 4 hours) was 3.9 ng, the “LOD for hCE1” value ([7]; Endpoint mode 24 hours) was 0.06 ng and the “LOD for hCE1” value [7, 17] was 2.0 ng. For the same compound, the “LOQ for hCE1” value [7, 17] was 3.9 ng, the “FAAH Specific activity” value [8] was 13 pmol/min/µg and the “Rate of background hydrolysis” value [9] was 20 pmol/min. For the same compound, the “Hydrolysis Specific Activity” value [10] was 180 ± 30 pmol/min/µg, the “hCE3 Specific activity” value ([11]; Table 2, [S] = 50 µM, 37°C, pH 8, estimated 3% purity) was 150 pmol/min/µg and the “Hydrolysis Specific Activity” value ([11]; Table 6, hCE3) was 150 pmol/min/µg. For the same compound, the “Hydrolysis Specific Activity” value [12] was 13 ± 1 pmol/min/µg, the “Hydrolysis Specific Activity” value [13] was 74 ± 3 pmol/min/µg and the “hCE2 Specific activity” value ([14]; Table 2, [S] = 50 µM, 37°C, pH 8, estimated 4% purity) was 11000 pmol/min/µg. For the same compound, the “Hydrolysis Specific Activity” value ([14]; Table 6, hCE2) was 11,000 pmol/min/µg, the “hCE1 Specific activity” value ([15]; Table 2, [S] = 50 µM, 37°C, pH 8, estimated 25% purity) was 3000 pmol/min/µg and the “Hydrolysis Specific Activity” value ([15]; Table 6, hCE1) was 3,000 pmol/min/µg.

`CN(C)C(=O)C(CCN1CCC(O)(c2ccc(Cl)cc2)CC1)(c1ccccc1)c1ccccc1` [Loperamide] gave an IC50 [1] greater than 100 µM, an IC50 [2] greater than 100 µM and an IC50 [3] greater than 100 µM. The IC50 [5] was 23 µM.

In the case of `NC(Cc1cc(I)c(Oc2cc(I)c(O)c(I)c2)c(I)c1)C(=O)O` (stereo not shown) [Thyroxine], the IC50 [1] is reported as greater than 100 µM, the IC50 [2] is reported as 2.1 µM and the IC50 [3] is reported as 23 µM. The IC50 [16] was 16 µM, the “Selectivity hCE2/hCE1” value ([16]; from IC50 values) was 0.094 and the IC50 [4] was 1.5 µM. It also gave an IC50 [5] of 0.73 µM.
